Results from ChEMBL document CHEMBL4321819, “Simple Structural Modifications Converting a Bona fide MDM2 PROTAC Degrader into a Molecular Glue Molecule: A Cautionary Tale in the Design of PROTAC Degraders” (J Med Chem, 2019).
Active and inactive are the calls of the source. No cut-off for these calls is given here.

Tests used:
[1] = Antiproliferative activity against human RS4:11/IRMI-2 cells harboring p53 hotspot mutation Y236H/R249G assessed as cell growth inhibition after 4 days by WST-8 assay; format: functional, cell-based; details: RS4-11, 96 h
How it was run: (§1)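 Leukemia cells seeded at 10000–20000 cells/well, breast cancer lines at 5000–10000 cells/well. Serially diluted compound added, then 4 days at 37 °C, 5% CO2. Growth read with WST-8 reagent after at least 1 h, absorbance at 450 nm. RS4;11, MOLM-13 and breast lines were grown in RPMI 1640; MV-4-11 and HL-60 in IMDM; all with 10% FBS. Mean ± SE, at least three independent experiments.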

RS4-11 [2] = test: Antiproliferative activity against human RS4:11 cells expressing wild type p53 assessed as cell growth inhibition after 4 days by WST-8 assay; format: functional, cell-based; details: RS4-11, 96 h; how it was run: as §1
MDA-MB-231 = test: Antiproliferative activity against human MDA-MB-231 cells transfected with CRBN siRNA LQ-021086-10-0002 assessed as cell growth inhibition after 4 days by WST-8 assay; format: functional, cell-based; details: MDA-MB-231, 72 h, in the assay text read “after 3 days” for “after 4 days”
How it was run: (§2)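 MDA-MB-231 or MDA-MB-468 cells transfected for 2 days using Lipofectamine RNAiMAX with MDM2 siRNA, one of two CRBN siRNAs, or non-targeting control siRNA. Compound then added and growth read by WST-8 at 450 nm.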

[3] = molecular target: T1, Protein cereblon/Eukaryotic peptide chain release factor GTP-binding subunit ERF3A/DNA damage-binding protein 1/Cullin-4A (Homo sapiens) (UniProt Q96SW2+Q16531+Q13619+P15170); test: Protac activity at GSPT1/CUL4/DDB1/CRBN in human RS4:11/IRMI-2 cells harboring p53 hotspot mutation Y236H/R249G assessed as decrease in GSPT1 protein level by measuring fold change of protein level before and after treatment at 0.1 uM measured after 3 hrs relative to control
[4] = molecular target: T1, Protein cereblon/Eukaryotic peptide chain release factor GTP-binding subunit ERF3A/DNA damage-binding protein 1/Cullin-4A (Homo sapiens); test: Protac activity at GSPT1/CUL4/DDB1/CRBN in human RS4:11 cells expressing wild type p53 assessed as decrease in GSPT1 protein level after 2 hrs by Western blot analysis; format: cell-based
How it was run: (§3)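 RS4;11 (wild-type p53) or RS4;11/IRMI-2 (MDM2 inhibitor-resistant derivative, mutant p53) cells kept in RPMI 1640 with 10% FBS at 37 °C, 5% CO₂. 2×10^6 cells/well treated at the indicated concentrations and times, then lysed in ice-cold lysis buffer with protease inhibitor. GSPT1 detected by Western blot with a specific antibody.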

MOLM-13 = test: Antiproliferative activity against human MOLM13 cells expressing wild type p53 assessed as cell growth inhibition after 4 days by WST-8 assay; format: functional, cell-based; details: MOLM-13, 96 h; how it was run: as §1
[5] = molecular target: T1, Protein cereblon/Eukaryotic peptide chain release factor GTP-binding subunit ERF3A/DNA damage-binding protein 1/Cullin-4A (Homo sapiens); test: Protac activity at GSPT1/CUL4/DDB1/CRBN in human RS4:11 cells expressing wild type p53 assessed as decrease in GSPT1 protein level measured upto 24 hrs by Western blot analysis; format: cell-based; how it was run: as §3
[6] = molecular target: T1, Protein cereblon/Eukaryotic peptide chain release factor GTP-binding subunit ERF3A/DNA damage-binding protein 1/Cullin-4A (Homo sapiens); test: Protac activity at GSPT1/CUL4/DDB1/CRBN in human RS4:11/IRMI-2 cells harboring p53 hotspot mutation Y236H/R249G assessed as effect on GSPT1 mRNA level after 3 hrs by qRT-PCR analysis; format: cell-based
[7] = molecular target: Cellular tumor antigen p53 (Homo sapiens) (UniProt P04637); test: Activation of p53 in human RS4:11 cells assessed as increase in PUMA mRNA expression at 3 nM after 1 to 2 hrs by qRT-PCR analysis; format: cell-based
How it was run: (§4)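 RS4;11 cells (RPMI 1640, 10% FBS, 37 °C, 5% CO2) treated with 3 nM or 10 nM compound; total RNA extracted and mRNA of p53 targets MDM2, CDKN1A, PUMA and BAX quantified by qRT-PCR. Mean ± standard error from at least three independent experiments.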

MDA-MB-468 [8] = test: Antiproliferative activity against human MDA-MB-468 cells harboring mutant p53 assessed as cell growth inhibition without interaction with cereblon after 4 days by WST-8 assay; format: functional, cell-based; details: MDA-MB-468, 96 h
[9] = molecular target: Eukaryotic peptide chain release factor GTP-binding subunit ERF3A (Homo sapiens, UniProt P15170); test: Induction of GSPT1 degradation in human MDA-MB-468 cells transfected with CRBN siRNA LQ-021086-11-0002 assessed as decrease in GSPT1 protein level at 0.1 uM after 2 to 24 hrs by Western blot analysis; format: cell-based
How it was run: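 MDA-MB-231 or MDA-MB-468 cells transfected 2 days with CRBN siRNA (Lipofectamine RNAiMAX; non-targeting siRNA as control), then exposed to 0.1 μM for 2 h or 24 h. Cell culture was RPMI 1640 with 10% FBS at 37 °C, 5% CO2. GSPT1 and cereblon protein were probed by Western blot.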

[10] = molecular target: T1, Protein cereblon/Eukaryotic peptide chain release factor GTP-binding subunit ERF3A/DNA damage-binding protein 1/Cullin-4A (Homo sapiens); test: Protac activity at GSPT1/CUL4/DDB1/CRBN in human RS4:11 cells expressing wild type p53 assessed as effect on GSPT1 mRNA level after 3 hrs by qRT-PCR analysis; format: cell-based
How it was run: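 Total RNA taken from treated cells at the indicated time points. RNA concentration measured on a plate reader. GSPT1 mRNA quantified by qRT-PCR. Data are mean ± standard error from at least three independent experiments.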

RS4-11 [11] = test: Antiproliferative activity against human RS4:11 cells expressing wild type p53 assessed as MDM2-independent cell growth inhibition after 4 days by WST-8 assay; format: functional, cell-based; details: RS4-11, 96 h; how it was run: as §1
[12] = molecular target: Cellular tumor antigen p53 (Homo sapiens) (UniProt P04637); test: Activation of p53 in human RS4:11 cells assessed as increase in BAX mRNA expression at 3 nM after 1 to 2 hrs by qRT-PCR analysis; format: cell-based; how it was run: as §4
MDA-MB-468 [13] = test: Antiproliferative activity against human MDA-MB-468 cells transfected with MDM2 siRNA assessed as cell growth inhibition after 4 days by WST-8 assay; format: functional, cell-based; details: MDA-MB-468, 96 h; how it was run: as §2
[14] = molecular target: Protein cereblon/Eukaryotic peptide chain release factor GTP-binding subunit ERF3A (Homo sapiens) (UniProt Q96SW2+P15170); test: Inhibition of cereblon binding with GSPT1 human MDA-MB-468 cells assessed as decrease in GSPT1 degradation at 0.1 uM after 2 hrs in presence of 30 uM lenalidomide by Western blot analysis; format: cell-based
How it was run: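 MDA-MB-231 or MDA-MB-468 cells were treated 2 h with or without 30 μM lenalidomide to block cereblon binding. GSPT1 protein level was then assessed by Western blotting.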

[15] = molecular target: E3 ubiquitin-protein ligase Mdm2 (Homo sapiens, UniProt Q00987); test: Induction of MDM2 degradation in human RS4:11 cells assessed as downregulation of MDM2 at 1 to 30 nM after 1 hr by Western blot analysis; format: cell-based
How it was run: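 Western blots of MDM2 and p53 protein were run on RS4;11 cells (wild-type p53) in RPMI 1640 with 10% FBS. 2×10^6 cells/well were treated at the indicated concentrations for 1 h or 2 h. Lysis was in ice-cold buffer with protease inhibitor, followed by probing with specific antibodies.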

T1 sequence (P15170 whole entry, looked up): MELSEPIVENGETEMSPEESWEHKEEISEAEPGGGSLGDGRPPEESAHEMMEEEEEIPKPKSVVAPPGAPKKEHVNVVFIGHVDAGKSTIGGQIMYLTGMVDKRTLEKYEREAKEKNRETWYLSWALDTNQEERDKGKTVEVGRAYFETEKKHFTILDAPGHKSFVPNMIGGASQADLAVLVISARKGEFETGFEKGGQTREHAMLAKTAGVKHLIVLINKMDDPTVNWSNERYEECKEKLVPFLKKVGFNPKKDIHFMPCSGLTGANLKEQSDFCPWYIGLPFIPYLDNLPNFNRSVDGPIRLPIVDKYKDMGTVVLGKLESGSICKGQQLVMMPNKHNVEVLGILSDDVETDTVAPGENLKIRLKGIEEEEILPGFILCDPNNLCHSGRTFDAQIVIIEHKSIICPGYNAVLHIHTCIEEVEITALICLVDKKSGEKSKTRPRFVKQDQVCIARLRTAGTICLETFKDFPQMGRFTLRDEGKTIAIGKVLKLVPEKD
T1 sequence (Q13619 whole entry, looked up): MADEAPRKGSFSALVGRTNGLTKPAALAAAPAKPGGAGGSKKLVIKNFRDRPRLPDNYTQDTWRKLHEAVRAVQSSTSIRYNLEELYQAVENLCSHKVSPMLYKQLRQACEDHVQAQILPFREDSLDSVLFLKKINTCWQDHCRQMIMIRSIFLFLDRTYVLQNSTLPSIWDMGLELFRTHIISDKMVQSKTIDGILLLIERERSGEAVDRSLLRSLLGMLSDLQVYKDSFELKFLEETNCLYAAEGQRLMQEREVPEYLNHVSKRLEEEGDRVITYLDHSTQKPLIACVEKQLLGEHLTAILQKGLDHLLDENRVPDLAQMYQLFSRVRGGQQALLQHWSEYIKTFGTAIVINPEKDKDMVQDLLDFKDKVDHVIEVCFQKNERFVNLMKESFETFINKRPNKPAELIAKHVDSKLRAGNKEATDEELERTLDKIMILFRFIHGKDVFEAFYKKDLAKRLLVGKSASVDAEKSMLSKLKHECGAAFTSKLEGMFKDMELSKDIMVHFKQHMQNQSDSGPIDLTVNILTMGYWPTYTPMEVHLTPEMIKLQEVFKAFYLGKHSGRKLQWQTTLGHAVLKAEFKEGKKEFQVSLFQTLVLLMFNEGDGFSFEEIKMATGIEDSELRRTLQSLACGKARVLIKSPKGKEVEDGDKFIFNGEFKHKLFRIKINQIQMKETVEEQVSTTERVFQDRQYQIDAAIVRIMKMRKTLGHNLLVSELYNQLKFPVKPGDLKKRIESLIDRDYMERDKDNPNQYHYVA
T1 sequence (Q16531 whole entry, looked up): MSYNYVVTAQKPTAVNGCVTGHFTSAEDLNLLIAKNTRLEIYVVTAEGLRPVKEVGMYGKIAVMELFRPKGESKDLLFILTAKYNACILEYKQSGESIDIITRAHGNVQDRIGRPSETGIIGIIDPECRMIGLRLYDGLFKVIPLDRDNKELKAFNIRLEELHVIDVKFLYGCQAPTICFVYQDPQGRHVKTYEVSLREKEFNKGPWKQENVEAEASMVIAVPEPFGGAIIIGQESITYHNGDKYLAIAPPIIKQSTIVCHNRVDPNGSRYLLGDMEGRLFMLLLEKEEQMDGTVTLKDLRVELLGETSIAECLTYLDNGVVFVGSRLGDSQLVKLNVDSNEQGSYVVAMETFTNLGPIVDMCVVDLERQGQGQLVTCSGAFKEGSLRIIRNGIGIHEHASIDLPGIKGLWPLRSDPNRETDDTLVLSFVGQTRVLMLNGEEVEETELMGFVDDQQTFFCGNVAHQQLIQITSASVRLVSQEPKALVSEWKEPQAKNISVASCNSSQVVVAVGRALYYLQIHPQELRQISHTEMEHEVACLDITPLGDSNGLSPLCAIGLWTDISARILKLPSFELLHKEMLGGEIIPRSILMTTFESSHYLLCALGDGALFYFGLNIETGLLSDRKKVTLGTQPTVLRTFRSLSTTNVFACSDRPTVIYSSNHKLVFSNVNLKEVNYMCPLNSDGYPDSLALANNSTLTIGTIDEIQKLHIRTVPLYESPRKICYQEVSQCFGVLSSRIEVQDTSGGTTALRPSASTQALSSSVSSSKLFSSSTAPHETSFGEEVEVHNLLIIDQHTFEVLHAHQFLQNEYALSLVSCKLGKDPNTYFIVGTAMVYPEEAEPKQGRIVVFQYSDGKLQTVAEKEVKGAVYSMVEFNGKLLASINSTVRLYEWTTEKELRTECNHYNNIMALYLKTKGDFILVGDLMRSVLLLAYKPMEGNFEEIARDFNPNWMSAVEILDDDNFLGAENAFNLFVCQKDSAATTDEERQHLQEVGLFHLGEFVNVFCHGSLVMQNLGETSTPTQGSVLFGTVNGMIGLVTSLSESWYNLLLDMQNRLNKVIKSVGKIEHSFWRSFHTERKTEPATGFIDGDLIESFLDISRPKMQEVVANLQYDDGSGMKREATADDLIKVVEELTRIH
T1 sequence (Q96SW2 whole entry, looked up): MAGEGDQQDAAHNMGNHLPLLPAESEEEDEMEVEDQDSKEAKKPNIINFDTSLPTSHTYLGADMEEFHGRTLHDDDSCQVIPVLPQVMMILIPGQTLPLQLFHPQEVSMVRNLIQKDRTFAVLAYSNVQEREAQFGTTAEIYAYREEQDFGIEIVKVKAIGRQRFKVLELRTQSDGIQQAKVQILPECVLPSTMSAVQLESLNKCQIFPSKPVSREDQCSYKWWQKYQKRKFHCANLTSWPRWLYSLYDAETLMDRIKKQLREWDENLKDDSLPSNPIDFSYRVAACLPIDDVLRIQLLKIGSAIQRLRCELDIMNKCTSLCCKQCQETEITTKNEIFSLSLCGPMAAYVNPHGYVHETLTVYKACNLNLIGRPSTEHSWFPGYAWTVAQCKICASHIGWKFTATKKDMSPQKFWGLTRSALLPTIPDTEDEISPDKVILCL
Chain of Cellular tumor antigen p53 (Homo sapiens) (P04637 whole entry, looked up): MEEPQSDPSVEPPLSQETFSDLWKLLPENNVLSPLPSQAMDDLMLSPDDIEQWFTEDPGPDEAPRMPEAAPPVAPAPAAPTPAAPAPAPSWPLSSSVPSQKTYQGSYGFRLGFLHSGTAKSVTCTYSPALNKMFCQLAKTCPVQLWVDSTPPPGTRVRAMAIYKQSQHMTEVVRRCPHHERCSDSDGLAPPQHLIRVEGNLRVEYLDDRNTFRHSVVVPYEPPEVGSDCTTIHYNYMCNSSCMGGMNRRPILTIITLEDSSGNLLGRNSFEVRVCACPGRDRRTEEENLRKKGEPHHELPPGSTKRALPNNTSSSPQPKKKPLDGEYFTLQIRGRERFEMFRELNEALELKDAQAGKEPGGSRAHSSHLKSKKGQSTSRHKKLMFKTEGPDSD
Chain of E3 ubiquitin-protein ligase Mdm2 (Q00987 whole entry, looked up): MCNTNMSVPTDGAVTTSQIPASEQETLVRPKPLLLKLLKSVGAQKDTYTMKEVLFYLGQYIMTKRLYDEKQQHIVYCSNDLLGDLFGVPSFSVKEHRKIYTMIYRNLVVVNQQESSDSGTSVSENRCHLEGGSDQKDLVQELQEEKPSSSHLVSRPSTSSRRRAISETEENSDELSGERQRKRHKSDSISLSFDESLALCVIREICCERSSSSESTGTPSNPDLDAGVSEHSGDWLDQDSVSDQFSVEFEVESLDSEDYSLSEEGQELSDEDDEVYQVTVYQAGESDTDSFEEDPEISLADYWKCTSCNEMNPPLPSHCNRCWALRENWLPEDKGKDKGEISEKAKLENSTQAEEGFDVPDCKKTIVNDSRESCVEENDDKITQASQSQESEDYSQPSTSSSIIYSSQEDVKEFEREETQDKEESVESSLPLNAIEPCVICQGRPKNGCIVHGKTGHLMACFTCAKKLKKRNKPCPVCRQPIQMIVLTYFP
Chain of Protein cereblon/Eukaryotic peptide chain release factor GTP-binding subunit ERF3A (Homo sapiens) (P15170 whole entry, looked up): as the sequence (P15170 whole entry, looked up) above
Chain of Protein cereblon/Eukaryotic peptide chain release factor GTP-binding subunit ERF3A (Homo sapiens) (Q96SW2 whole entry, looked up): as the sequence (Q96SW2 whole entry, looked up) above
Chain of Eukaryotic peptide chain release factor GTP-binding subunit ERF3A (P15170 whole entry): as the sequence (P15170 whole entry, looked up) above

**Q.** With O=C1CCC(N2Cc3c(CCCCCNC(=O)[C@@H]4NC5(CCCCC5)[C@@]5(C(=O)Nc6cc(Cl)ccc65)[C@H]4c4cccc(Cl)c4F)cccc3C2=O)C(=O)N1 (some centres not stated) as the compound, how does the IC50 [1] read?
**A.** 3.4 nM

**Q.** And the IC50 (RS4-11 [2])?
**A.** 3.5 nM

**Q.** And the IC50 (MDA-MB-231)?
**A.** > 3000 nM

**Q.** And the fold change [3]?
**A.** 3.7

**Q.** What about the Activity [4] of the same compound?
**A.** Active

**Q.** And the IC50 (MOLM-13)?
**A.** 24.6 nM

**Q.** And the Activity [5]?
**A.** Dose-dependent effect

**Q.** And the Activity [6]?
**A.** inactive

**Q.** And the Activity [7]?
**A.** inactive

**Q.** And the IC50 (MDA-MB-468 [8])?
**A.** 26.4 nM

**Q.** What about the Activity [9] of the same compound?
**A.** inactive

**Q.** What about the Activity [10] of the same compound?
**A.** inactive

**Q.** And the IC50 (RS4-11 [11])?
**A.** 2.3 nM

**Q.** And the Activity [12]?
**A.** inactive

**Q.** And the IC50 (MDA-MB-468 [13])?
**A.** 19.8 nM

**Q.** What about the inhibition [14] of the same compound?
**A.** Active

**Q.** And the Activity [15]?
**A.** inactive
